From ChEMBL document CHEMBL3414544, “PAINS in the assay: chemical mechanisms of assay interference and promiscuous enzymatic inhibition observed during a sulfhydryl-scavenging HTS” (J Med Chem, 2015) come the findings set out here.

For series [1], the target named is T1, Histone acetyltransferase RTT109 (Saccharomyces cerevisiae (strain ATCC 204508 / S288c) (Baker's yeast), UniProt Q07794).
T1 sequence (Q07794 whole entry): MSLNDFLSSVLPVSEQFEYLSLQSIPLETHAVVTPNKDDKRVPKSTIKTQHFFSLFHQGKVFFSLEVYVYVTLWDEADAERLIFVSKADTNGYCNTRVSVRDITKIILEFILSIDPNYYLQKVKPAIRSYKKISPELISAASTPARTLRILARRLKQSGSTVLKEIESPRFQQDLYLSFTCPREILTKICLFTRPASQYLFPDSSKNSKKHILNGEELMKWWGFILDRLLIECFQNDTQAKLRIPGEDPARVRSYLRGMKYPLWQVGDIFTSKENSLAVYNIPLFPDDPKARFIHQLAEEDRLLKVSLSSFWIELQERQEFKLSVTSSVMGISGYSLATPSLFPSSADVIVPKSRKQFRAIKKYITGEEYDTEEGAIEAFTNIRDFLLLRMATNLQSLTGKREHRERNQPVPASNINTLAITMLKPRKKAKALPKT
In words: Inhibition of Vps75-stimulated recombinant Saccharomyces cerevisiae histone acetyltransferase Rtt109 using Asf1-dH3-H4 as substrate assessed as coenzyme A production after 45 mins by CPM based HTS assay. Conditions: read-out: IC50. An outline of the steps:
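Recombinant Rtt109–Vps75 at 50 nM, with Asf1–dH3–H4 as substrate and acetyl-CoA as acetyl donor. Buffer contained freshly prepared 0.01% Triton X-100. The CoA product was detected by fluorescence of its CPM adduct. Plates had Z′ ≥0.5. IC50 came from a four-parameter variable-slope fit.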

Series [2] in a line: Fluorescence quenching in HTS buffer with […] CoA assessed as fluorescence signal reduction at 10 uM after 10 mins. The series is classed as physicochemical.
Series [3] addresses T2, Histone acetyltransferase RTT109 (Saccharomyces cerevisiae (strain ATCC 204508 / S288c) (Baker's yeast)) (UniProt Q07794).
T2 sequence (whole entry): T1 sequence (Q07794 whole entry)
As to the kind of experiment: Inhibition of Vps75-stimulated recombinant Saccharomyces cerevisiae histone acetyltransferase Rtt109 assessed as H3K56 acetylated product at […] after 45 mins by Slot bolt inhibiton assay.

A short description of series [4]: Fluorescence quenching in HTS buffer with 20 uM 7-diethylamino-3-(4'-maleimidyl-phenyl)-4-methylcoumarin assessed as fluorescence signal reduction at 10 uM after 10 mins. The series is classed as physicochemical.
Series [5] in a line: Fluorescence quenching assessed as fluorescence signal reduction at 10 uM after 10 mins. It is filed as physicochemical. In a few lines: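 CPM (20 μM final) and CoA (5 μM final) reacted to completion in assay buffer (stable plateau, usually ~5 min); adduct solution added to wells preplated with compound; shaken 5 min, equilibrated 5 min at room temperature; fluorescence intensity read as percent signal reduction versus DMSO controls. Flagged as quencher at >20% signal reduction at 10 μM final compound.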

Series [6] in a line: Fluorescence quenching in HTS buffer assessed as fluorescence signal reduction at 10 uM after 10 mins. The series is classed as physicochemical.
Series [7] concerns the target T2, Histone acetyltransferase RTT109 (Saccharomyces cerevisiae (strain ATCC 204508 / S288c) (Baker's yeast)). In words: Inhibition of Vps75-stimulated recombinant Saccharomyces cerevisiae histone acetyltransferase Rtt109 assessed as H3K27 acetylated product at […] after 45 mins by Slot bolt inhibiton assay.

The structures appear in SMILES notation. Activity calls are given as the source filed them.

Usually IC50 stands for the concentration that gives 50% inhibition. In the case of `O=C1CC(Sc2nncn2-c2ccccc2)C(=O)N1c1cc(Cl)cc(Cl)c1` (configuration not stated), in series [1], the IC50 turned out to be 16 µM. In addition, the Activity result in series [2], in series [4], in series [5] and in series [6] was “Not Active” throughout. The result in series [3] and in series [7] was Active.

For the molecule `O=S(=O)(Nc1cc(Sc2nc[nH]n2)c(O)c2ccccc12)c1ccc(Cl)cc1`, in series [1], the IC50 amounted to 1.4 µM. The Activity entry in series [2], in series [4], in series [5] and in series [6] was “Not Active” in each case. Moreover, in series [3], the outcome was inactive. Besides, in series [7], the outcome was Active.

For the molecule `O=[N+]([O-])c1ccc(Sc2nnnn2-c2ccccc2)c2nonc12`, the IC50 in series [1] came to 0.45 µM. In addition, the Activity entry in series [2], in series [4], in series [5] and in series [6] was “Not Active” throughout. Moreover, the result in series [3] and in series [7] was Active.

`Cc1ccc(Sc2cc(NS(=O)(=O)c3ccc(Cl)cc3)c3ccccc3c2O)cc1`: in series [1], the IC50 worked out at 2.9 µM. Moreover, the Activity result in series [2], in series [4], in series [5] and in series [6] was “Not Active” in each case. The result in series [3] was Active. The outcome in series [7] was inactive.

Turning to `O=C1C=CC(=O)N1c1ccc(Oc2ccccc2)cc1`, in series [1], the IC50 is 3 µM. Further, the Activity entry in series [2], in series [4], in series [5] and in series [6] was “Not Active” throughout. Moreover, the result in series [3] and in series [7] was Active.

`COc1ccc(Cc2nnc(SC3=CS(=O)(=O)c4ccccc43)o2)cc1`: the IC50 in series [1] came out at 7.1 µM. In addition, the Activity entry in series [2], in series [4], in series [5] and in series [6] was “Not Active” in each case. Moreover, the result in series [3] and in series [7] was Active.

Consider `O=C1C=CC(=O)N1c1ccc(Br)cc1`, for which the IC50 in series [1] worked out at 3 µM. The Activity entry in series [2], in series [4], in series [5] and in series [6] was “Not Active” throughout. Further, the result in series [3] and in series [7] was Active.

`O=S(=O)(Nc1cc(SCc2ccco2)c(O)c2ccccc12)c1ccccc1`: the IC50 in series [1] turned out to be 2.1 µM. For the same molecule, the Activity entry in series [2], in series [4], in series [5] and in series [6] was “Not Active” in each case. The outcome in series [3] and in series [7] was Active.

As for `O=S(=O)(Nc1cc(Br)c(O)c2ccccc12)c1ccc(F)cc1`, the IC50 in series [1] worked out at 4.4 µM. For the same molecule, the Activity entry in series [2], in series [4], in series [5] and in series [6] was “Not Active” in each case. Moreover, the result in series [3] and in series [7] was Active.

With `O=[N+]([O-])c1cccc(S(=O)(=O)Nc2cc(SCc3ccccc3)c(O)c3ccccc23)c1`, in series [1], the IC50 was 2 µM. The Activity result in series [2], in series [4], in series [5] and in series [6] was “Not Active” in each case. Moreover, the outcome in series [3] and in series [7] was Active.

As for `O=S(=O)(Nc1cc(Sc2nc3ccccc3s2)c(O)c2ccccc12)c1ccccc1`, the IC50 in series [1] amounted to 9.9 µM. Besides, the Activity result in series [2], in series [4], in series [5] and in series [6] was “Not Active” each time. The outcome in series [3] and in series [7] was Active.

`COc1ccc(N2C(=O)CC(Sc3n[nH]c(-c4ccccc4)n3)C2=O)cc1` (configuration not stated): the IC50 in series [1] turned out to be 21 µM. Further, the Activity result in series [2], in series [4], in series [5] and in series [6] was “Not Active” throughout. The outcome in series [3] and in series [7] was Active.

For `COc1ccc(N2C(=O)CC(Sc3n[nH]c(-c4ccc(C)cc4)n3)C2=O)cc1` (configuration not stated), the IC50 in series [1] is 10 µM. The Activity result in series [2], in series [4], in series [5] and in series [6] was “Not Active” each time. Moreover, the result in series [3] and in series [7] was Active.

Turning to `O=S(=O)(Nc1cc(Sc2nc[nH]n2)c(O)c2ccccc12)c1ccccc1`, the IC50 in series [1] stood at 1.4 µM. Also, the Activity entry in series [2], in series [4], in series [5] and in series [6] was “Not Active” in each case. Besides, the result in series [3] and in series [7] was Active.

Take `CN(CCO)c1cc(Sc2nnc(-c3ccccc3)o2)c2nonc2c1[N+](=O)[O-]`: the 50% inhibitory concentration (IC50) in series [1] was determined as 5.3 µM. Further, the Activity entry in series [2], in series [4], in series [5] and in series [6] was “Not Active” throughout. Also, the outcome in series [3] and in series [7] was Active.

As to `O=C1C=CC(=O)N1c1ccc2ccccc2c1`, in series [1], the IC50 worked out at 3.6 µM. The Activity entry in series [2], in series [4], in series [5] and in series [6] was “Not Active” throughout. Besides, the outcome in series [3] and in series [7] was Active.

On to `[Br-].c1ccc(CNc2nc(-c3ccccc3)[n+](-c3ccccc3)s2)cc1`, for which the IC50 in series [1] amounted to 2.4 µM. For the same molecule, the Activity result in series [2], in series [4], in series [5] and in series [6] was “Not Active” in each case. The result in series [3] and in series [7] was Active.

For `O=[N+]([O-])c1c(SCc2ccccc2)cc(Cl)c2nonc12`, the IC50 in series [1] came to 1.7 µM. Further, the Activity result in series [2], in series [4], in series [5] and in series [6] was “Not Active” in each case. For the same molecule, the result in series [3] and in series [7] was Active.

With `Nc1ncnc2[nH]c(Sc3c([N+](=O)[O-])cc(Br)c4nsnc34)nc12`, the IC50 in series [1] amounted to 3.2 µM. For the same molecule, the Activity result in series [2], in series [4], in series [5] and in series [6] was “Not Active” in each case. The result in series [3] and in series [7] was Active.

Take `CC(C)(C)c1ccc(S(=O)(=O)Nc2ccc(O)c(Cl)c2)cc1`: in series [1], the IC50 turned out to be 75 µM. For the same molecule, the Activity result in series [2], in series [4], in series [5] and in series [6] was “Not Active” each time. In addition, the outcome in series [3] and in series [7] was inactive.

For the molecule `O=C1C=CC(=O)N1c1cc(Cl)cc(Cl)c1`, the IC50 in series [1] turned out to be 3.1 µM. The Activity result in series [2], in series [4], in series [5] and in series [6] was “Not Active” throughout. Further, the outcome in series [3] and in series [7] was Active.
